In ChEMBL document CHEMBL3085728, “Conformational modifications of gB from herpes simplex virus type 1 analyzed by synthetic peptides” (J Med Chem, 2013):
The source made the active and inactive calls. No cut-off for these calls is given here.

Legend:
Human alphaherpesvirus 1 [1] = experiment: Antiviral activity against Herpes simplex virus type 1 assessed as inhibition of viral entry into African green monkey Vero cells at 20 to 200 uM compound treated post viral titration for 30 mins measured 48 hrs post viral titration by plaque formation assay; type: functional, organism-based
Human alphaherpesvirus 1 [2] = experiment: Antiviral activity against Herpes simplex virus type 1 assessed as inhibition of viral entry into African green monkey Vero cells at 100 uM compound preincubated with virus for 45 mins followed by viral titration measured 48 hrs post viral titration by plaque formation assay relative to control; type: functional; conditions: Human alphaherpesvirus 1, Vero
Vero = experiment: Cytotoxicity against African green monkey Vero cells at 10 to 500 uM after 24 hrs by LDH assay; type: cell-based; conditions: chlorocebus sabaeus
Procedure, shortened: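 Vero monolayers exposed to peptides at 10, 50, 100, 200, 250 and 500 μM for 24 h; viability read by lactate dehydrogenase release with a commercial cytotoxicity detection kit, compared against untreated cells.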

Human alphaherpesvirus 1 [3] = experiment: Antiviral activity against Herpes simplex virus type 1 assessed as inhibition of viral entry into African green monkey Vero cells compound co-treated with cells and viral inoculum for 45 mins measured after 48 hrs by plaque formation assay; type: functional, organism-based; conditions: Human alphaherpesvirus 1, Vero
Procedure, shortened: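 Cotreatment: Vero cells exposed to peptide (10–200 μM, serum-free DMEM) together with serial dilutions of LacZ HSV-1 inoculum for 45 min at 37 °C. Nonpenetrated virus inactivated by pH 3.0 citrate, then 48 h at 37 °C in DMEM with CMC; X-gal staining, plaques counted. Triplicates; inhibition percentage vs no-peptide control.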

| Substance | inhibition (Human alphaherpesvirus 1 [1]) | inhibition at 100 µM (Human alphaherpesvirus 1 [2]) [%] | Activity (Vero) | IC50 (Human alphaherpesvirus 1 [3]) [µM] |
| --- | --- | --- | --- | --- |
| H-YNHIQRHVNDMLGR-OH | inactive | 100 | Non-toxic |  |
| H-FARLQFTYNHIQRHVRDMEGR-OH | inactive | 100 | Non-toxic | 60 |
| H-YNHIQRHVNDMLGRVKKAWEE-OH |  |  | Non-toxic |  |
